In ChEMBL document CHEMBL1137992, “Long hydrocarbon chain keto diols and diacids that favorably alter lipid disorders in vivo” (J Med Chem, 2004):

Assays:
Type in all cases: functional
Rattus norvegicus [1] = assay: Amount of non-HDL-cholesterol in obese Zucker rats at pre-treatment at a dose of 30 mg/kg/day
Method in brief: (§1)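 Female obese Zucker fatty rats [Crl:(Zuc)-faBR], 10–12 weeks old (400–500 g), on chow. Compound in 20% EtOH/80% PEG-200 (v/v) given by daily oral gavage. After a 6-h fast, serum was taken before dosing and at 7 days (orbital plexus), and at 14 days (cardiac puncture). Lipoprotein cholesterol came from Superose 6HR gel-filtration profiles × serum total cholesterol. Mean ± SEM.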

Rattus norvegicus [2] = assay: Amount of insulin in obese Zucker rats after 2 weeks of treatment at a dose of 100 mg/kg/day
Method in brief: (§2)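 Female obese Zucker rats [Crl:(Zuc)-faBR], 400–500 g, given daily oral gavage in 20% EtOH/80% PEG-200 for up to 14 days. After a 6-h fast, serum was collected pretreatment and at day 7 (orbital bleed) and day 14 (cardiac puncture) and stored at -80 °C. Insulin was measured by ELISA. Values are mean ± SEM.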

Rattus norvegicus [3] = assay: Amount of non-HDL-cholesterol in obese Zucker rats at pre-treatment at a dose of 3 mg/kg/day; method in brief: as §1
Rattus norvegicus [4] = assay: Amount of insulin in obese Zucker rats at pre-treatment at a dose of 3 mg/kg/day; method in brief: as §2
Rattus norvegicus [5] = assay: Amount of insulin in obese Zucker rats at pre-treatment at a dose of 30 mg/kg/day; method in brief: as §2
Rattus norvegicus [6] = assay: Amount of triglycerides in obese Zucker rats after 1 week of treatment at a dose of 30 mg/kg/day
Method in brief: (§3)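 Female Zucker fatty rats [Crl:(Zuc)-faBR], 10–12 weeks old (400–500 g), dosed once daily by oral gavage in 20% EtOH/80% PEG-200 for up to 14 days. After a 6-h fast, serum was taken pre-dose, at day 7 (orbital venous plexus, O2/CO2 anaesthesia) and at day 14 (cardiac puncture), stored at −80 °C, and assayed on a Hitachi 912 automatic analyzer. Mean ± SEM.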

Rattus norvegicus [7] = assay: Amount of HDL-cholesterol in obese Zucker rats after 2 weeks of treatment at a dose of 10 mg/kg/day
Method in brief: (§4)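 Female Zucker fatty rats [Crl:(Zuc)-faBR], 10–12 weeks old (400–500 g), dosed once daily by oral gavage in 20% EtOH/80% PEG-200 (dose volume 0.25% of body weight). Rats were fasted 6 h and bled before dosing and at day 7 (orbital plexus), and at day 14 (cardiac puncture). Serum cholesterol fractions came from Superose 6 gel-filtration lipoprotein profiles (% peak area × serum total cholesterol). Values are mean ± SEM.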

Rattus norvegicus [8] = assay: Amount of HDL-cholesterol in obese Zucker rats after 2 weeks of treatment at a dose of 30 mg/kg/day; method in brief: as §4
Rattus norvegicus [9] = assay: Amount of nonesterified fatty acids in obese Zucker rats at pre-treatment at a dose of 10 mg/kg/day; method in brief: as §3
Rattus norvegicus [10] = assay: Amount of nonesterified fatty acids in obese Zucker rats at pre-treatment at a dose of 0 mg/kg/day; method in brief: as §3
Rattus norvegicus [11] = assay: Amount of nonesterified fatty acids in obese Zucker rats at pre-treatment at a dose of 100 mg/kg/day; method in brief: as §3
Rattus norvegicus [12] = assay: Amount of non-HDL-cholesterol in obese Zucker rats after 1 week of treatment at a dose of 0 mg/kg/day; method in brief: as §4
Rattus norvegicus [13] = assay: Amount of non-HDL-cholesterol in obese Zucker rats after 1 week of treatment at a dose of 10 mg/kg/day; method in brief: as §4
Rattus norvegicus [14] = assay: Amount of non-HDL-cholesterol in obese Zucker rats after 1 week of treatment at a dose of 30 mg/kg/day; method in brief: as §4
Rattus norvegicus [15] = assay: Percent decrease in triglycerides in obese Zucker rats after 1 week of treatment at a dose of 30 mg/kg/day; design: scale not given: the % may be the effect or the level left
Method in brief: (§5)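 Female Zucker fatty rats [Crl:(Zuc)-faBR], 10–12 weeks, 400–500 g, acclimated 7 days on chow. Compound or vehicle (20% EtOH/80% PEG-200) given by daily oral gavage for 2 weeks, 0–100 mg/kg/day. After a 6 h fast, blood was taken before dosing, at 1 wk and at 2 wk. Serum lipids, NEFA and insulin (ELISA) were measured; glucose by glucometer. HDL/non-HDL-C came from Superose 6 gel-filtration profiles. Values are % change from pretreatment, mean ± SEM.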

Rattus norvegicus [16] = assay: Percentage change of triglycerides in obese female Zucker rats after 2 weeks of pre-treatment at a dose of 100 mg/kg/day
Method in brief: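 Female Zucker fatty rats [Crl:(Zuc)-faBR], 10–12 weeks old (400–500 g), acclimated 7 days and fed rodent chow. Dosed once daily by oral gavage in 20% EtOH/80% PEG-200 (v/v), at 0.25% of body weight, for 2 weeks. Blood taken after a 6-h fast: orbital plexus before dosing and at day 7, cardiac puncture at day 14. Serum lipoprotein cholesterol measured by Superose 6 gel filtration with on-line cholesterol detection. Values are % change from pretreatment, mean ± SEM.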

Rattus norvegicus [17] = assay: Percentage change of HDL cholesterol levels in obese female Zucker rats after 1 week of pre-treatment at a dose of 100 mg/kg/day
Method in brief: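 Obese female Zucker fatty rats were gavaged once daily with 30 or 100 mg/kg/day in 20% EtOH/80% PEG-200 for 2 weeks. Sera were collected after a 6 h fast, before dosing, at 1 week (orbital plexus) and at 2 weeks (cardiac puncture). HDL-C was total cholesterol multiplied by HDL area fraction from gel-filtration lipoprotein profiles. Reported as % change from pretreatment ± SEM.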

Rattus norvegicus [18] = assay: Amount of nonesterified fatty acids in obese Zucker rats after 1 week of treatment at a dose of 30 mg/kg/day; method in brief: as §3
Rattus norvegicus [19] = assay: Percent increase in HDL-cholesterol in obese Zucker rats after 1 week of treatment at a dose of 30 mg/kg/day; method in brief: as §5
Rattus norvegicus [20] = assay: Amount of HDL-cholesterol in obese Zucker rats after 1 week of treatment at a dose of 0 mg/kg/day; method in brief: as §4
Rattus norvegicus [21] = assay: Amount of triglycerides in obese Zucker rats after 1 week of treatment at a dose of 100 mg/kg/day; method in brief: as §3
Rattus norvegicus [22] = assay: Amount of triglycerides in obese Zucker rats after 2 weeks of treatment at a dose of 30 mg/kg/day; method in brief: as §3
Rattus norvegicus [23] = assay: Amount of HDL-cholesterol in obese Zucker rats at pre-treatment at a dose of 30 mg/kg/day; method in brief: as §4
Rattus norvegicus [24] = assay: Amount of glucose in obese Zucker rats after 1 week of treatment at a dose of 3 mg/kg/day
Method in brief: (§6)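 Female Zucker fatty rats [Crl:(Zuc)-faBR], 10–12 weeks old (400–500 g), gavaged daily with vehicle (20% EtOH/80% PEG-200, 0.25% of body weight) or compound. After a 6-h fast, blood glucose was read by glucometer from tail-prick blood of unanesthetized rats before dosing and after 1 and 2 weeks. Values are mean ± SEM.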

Rattus norvegicus [25] = assay: Amount of insulin in obese Zucker rats after 1 week of treatment at a dose of 3 mg/kg/day; method in brief: as §2
Rattus norvegicus [26] = assay: Amount of glucose in obese Zucker rats after 1 week of treatment at a dose of 10 mg/kg/day; method in brief: as §6
Rattus norvegicus [27] = assay: Amount of triglycerides in obese Zucker rats at pre-treatment at a dose of 10 mg/kg/day; method in brief: as §3
Rattus norvegicus [28] = assay: Amount of glucose in obese Zucker rats at pre-treatment at a dose of 0 mg/kg/day; method in brief: as §6

Row | SMILES | Activity (Rattus norvegicus [1]) | Activity (Rattus norvegicus [2]) | Activity (Rattus norvegicus [3]) | Activity (Rattus norvegicus [4]) | Activity (Rattus norvegicus [5]) | Activity (Rattus norvegicus [6]) | Activity (Rattus norvegicus [7]) | Activity (Rattus norvegicus [8]) | Activity (Rattus norvegicus [9]) | Activity (Rattus norvegicus [10]) | Activity (Rattus norvegicus [11]) | Activity (Rattus norvegicus [12]) | Activity (Rattus norvegicus [13]) | Activity (Rattus norvegicus [14]) | Activity (Rattus norvegicus [15]) | Change (Rattus norvegicus [16]) | Change (Rattus norvegicus [17]) | Activity (Rattus norvegicus [18]) | Activity (Rattus norvegicus [19]) | Activity (Rattus norvegicus [20]) | further results
1 | CC(C)(CO)CCCCC(=O)CCCCC(C)(C)CO | 30 mg/dL | 11 ng/mL | 24 mg/dL | 8.8 ng/mL | 9.3 ng/mL | 726 mg/dL | 53 mg/dL | 61 mg/dL | 1.2 mg/dL | 1.2 mg/dL | 1.4 mg/dL | 36 mg/dL | 21 mg/dL | 28 mg/dL | -27% | -29% | 111% | 1.1 mg/dL | 40% | 39 mg/dL | Activity (Rattus norvegicus [21]): 485 mg/dL; Activity (Rattus norvegicus [22]): 985 mg/dL; Activity (Rattus norvegicus [23]): 43 mg/dL; Activity (Rattus norvegicus [24]): 106 mg/dL; Activity (Rattus norvegicus [25]): 7.5 ng/mL; Activity (Rattus norvegicus [26]): 110 mg/dL; Activity (Rattus norvegicus [27]): 777 mg/dL; Activity (Rattus norvegicus [28]): 125 mg/dL
2 | CC(C)(CCCCC(=O)CCCCC(C)(C)C(=O)O)C(=O)O | 48 mg/dL | 9.5 ng/mL | 32 mg/dL | 10.4 ng/mL | 7.7 ng/mL | 826 mg/dL | 39 mg/dL | 50 mg/dL | 1.6 mg/dL | 1.5 mg/dL | 1.2 mg/dL | 43 mg/dL | 26 mg/dL | 37 mg/dL | -33% | -69% | 54% | 1 mg/dL | 56% | 39 mg/dL | Activity (Rattus norvegicus [21]): 383 mg/dL; Activity (Rattus norvegicus [22]): 962 mg/dL; Activity (Rattus norvegicus [23]): 34 mg/dL; Activity (Rattus norvegicus [24]): 99 mg/dL; Activity (Rattus norvegicus [25]): 10.7 ng/mL; Activity (Rattus norvegicus [26]): 105 mg/dL; Activity (Rattus norvegicus [27]): 1143 mg/dL; Activity (Rattus norvegicus [28]): 134 mg/dL
3 | CC(C)(CCCCCC(=O)CCCCCC(C)(C)C(=O)O)C(=O)O | 27 mg/dL | 6 ng/mL | 22 mg/dL | 8.6 ng/mL | 9.8 ng/mL | 213 mg/dL | 138 mg/dL | 208 mg/dL | 1.2 mg/dL | 1.3 mg/dL | 1.4 mg/dL | 29 mg/dL | 22 mg/dL | 14 mg/dL | -78% | -94% | 72% | 0.88 mg/dL | 156% | 66 mg/dL | Activity (Rattus norvegicus [21]): 69 mg/dL; Activity (Rattus norvegicus [22]): 475 mg/dL; Activity (Rattus norvegicus [23]): 62 mg/dL; Activity (Rattus norvegicus [24]): 117 mg/dL; Activity (Rattus norvegicus [25]): 10 ng/mL; Activity (Rattus norvegicus [26]): 122 mg/dL; Activity (Rattus norvegicus [27]): 863 mg/dL; Activity (Rattus norvegicus [28]): 129 mg/dL
